# Screening results (PubChem)
# A selection: hits, their analogues and other compounds. The true share with any hit is near 1.9%.
# UHRF1 binding: human UHRF1 methylated DNA binding inhibitors. inhibition, % at 4.4 µM. Q96T88. 370,000 tested, 0.75% active. UHRF1 binding to methylated oligo, TR-FRET; in the data active means inhibition above about 21%;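 further: UHRF1 SRA domain binding a hemimethylated CpG hairpin DNA probe; 0% = median of test compound wells and 100% = reference inhibitor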
# LEDGF integ inh: blocks HIV-1 LEDGF/p75-dependent DNA integration; TR-FRET IN-LEDGF/p75 DNA integration, Eu/Cy5; inhibition, % at 3.7 µM; 370,000 tested, 0.64% active;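 active means inhibition above the screen-wide mean plus 3 SD, cut at about 13% in these data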;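 further: signal is the Cy5 over europium emission ratio at 671 and 618 nm; 0% = plate median of compound wells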
# TDP2 inh: TDP2 (human) inhibition, absorbance primary screen | inhibition, % at 12.8 µM | AID 720702 | O95551 | recombinant TDP2, T5PNP hydrolysis, p-nitrophenol absorbance 415 nm | 370,000 tested, 0.34% active;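 active means inhibition above the mean of all tested compounds plus 3 SD, set per campaign, cut at about 25% in these data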;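 further: 0% = DMSO with enzyme and 100% = buffer with substrate but no TDP2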
#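 test system = human TDP2 enzyme | input = TDP2 enzyme at 120 nM final | medium = 50 mM Tris-HCl pH 7.5 with Mg2+, KCl, DTT, BSA | also added = T5PNP substrate, 5 mM | times = 2 h at 37 °C | technique = epi absorbance | benchmarks = high control without enzyme, low control DMSO plus TDP2 | replication = each compound tested once, singlicate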
# DDE Tn7 FP inh: inhibitors of Tn7 peptide binding to human fibrin DD(E); AID 720508; inhibition, % at 8.3 µM; FP displacement of FITC-Tn7 peptide from fibrin DD(E); 0% = median of compound wells per plate; 370,000 tested, 0.13% active;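 active means inhibition above the mean of compounds falling within the control limits plus 3 SD of them, cut at about 14% in these data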;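 further: 0% = plate median of compound wells and 100% = 10 µM Aha-Tn7 peptide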
#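 Also added: labelled Tn7 tracer, 0.1 µM; Assay system: human fibrin DD(E) protein; Amount: 2 µM fibrin DD(E); Schedule: 10 min compound pre-incubation, 3 h probe incubation at room temperature; Repeats: one replicate per compound; Read-out basis: percent inhibition; Measured by: fluorescence polarization of the labelled Tn7 tracer.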
# MBD2 DNA inh: inhibitors of human MBD2 binding to methylated oligonucleotide. AID 686964. 370,000 tested, 0.31% active. Q9UBB5. TR-FRET. inhibition, % at 4.4 µM; in the data active means inhibition above about 13%
# Target sequence (Q9UBB5 whole entry, looked up): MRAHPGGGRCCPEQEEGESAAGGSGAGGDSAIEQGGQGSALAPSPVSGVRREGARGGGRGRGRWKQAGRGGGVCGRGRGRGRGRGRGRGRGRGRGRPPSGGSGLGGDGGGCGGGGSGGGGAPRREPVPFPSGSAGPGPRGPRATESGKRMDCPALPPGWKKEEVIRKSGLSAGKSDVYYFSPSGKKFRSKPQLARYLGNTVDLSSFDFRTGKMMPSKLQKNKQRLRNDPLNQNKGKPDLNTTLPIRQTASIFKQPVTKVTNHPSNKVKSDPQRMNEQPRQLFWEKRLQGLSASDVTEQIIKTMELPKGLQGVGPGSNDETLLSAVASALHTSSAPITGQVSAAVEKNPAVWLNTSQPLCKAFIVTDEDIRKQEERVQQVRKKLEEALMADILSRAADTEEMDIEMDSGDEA
# DDE Tn6 FP inh: DD(E)-Tn6 binding inhibition, primary FP screen; Fibrin DD(E) TRITC-Tn6 fluorescence polarization displacement; inhibition, % at 8.3 µM; 370,000 tested, 0.21% active; AID 720509;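 active means inhibition above a per-campaign cutoff: mean of compounds within control limits plus 3 SD, cut at about 15% in these data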;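 further: 0% = median of all compound wells on the plate and 100% = blocking peptide control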
# * marks the source's active call; other numbers are inactive results.
SMILES,UHRF1 binding,LEDGF integ inh,TDP2 inh,DDE Tn7 FP inh,MBD2 DNA inh,DDE Tn6 FP inh
CN(C)CCNC(=O)/C(=N\O)c1ccccn1,27*,4,-1,-10,9,-1
Cc1cccc(C(O)c2ncc(-c3ccc4ccccc4c3)[nH]2)c1C (centres undefined),30*,-6,0,-2,4,1
O=C(NN=Cc1ccccc1Cl)C(=O)Nc1cccc(C(F)(F)F)c1,1,1,-6,-3,2,4
CCC1CCCCN1CCCNC(=O)c1cn(C)c2ccc(S(=O)(=O)N(C)C3CCCCC3)cc2c1=O (centres undefined),23*,6,-12,2,6,1
COc1cc(C2C(C#N)=C(N)OC3=C2C(=O)CC(C)(C)C3)cc2c1OCO2 (centres undefined),30*,10,-1,1,1,0
Cc1ccccc1C(=O)N(C)[C@H]1C[C@H]2c3[nH]c4c(-c5ccc6c(c5)OCO6)cccc4c3CCN2C(=O)[C@H]1[C@H](C)O,0,2,2,-2,1,12
COc1ccc(NC(=O)COC(=O)CCc2ccc(S(=O)(=O)N3CCOCC3)cc2)cc1Cl,95*,-3,-11,-1,5,3
Cc1nc2c(=O)[nH]c(=S)[nH]c2[nH]c1=O,85*,22*,8,2,48*,0
CCn1c(=O)c(C(=O)NNS(=O)(=O)c2ccc(Br)cc2)c(O)c2ccccc21,35*,-4,2,7,3,-4
CCCN(C)C[C@H]1Oc2cc(C#Cc3ccc(F)cc3)ccc2S(=O)(=O)N([C@H](C)CO)C[C@@H]1C,22*,-5,-5,0,14*,-14
CN=c1sc2c(n1C)C(=O)c1ccccc1C2=O,1,13,35*,-9,-10,-1
Nc1cc(=O)[nH]c(SCC(=O)Nc2ccc([N+](=O)[O-])cc2)n1,2,-7,8,6,-1,-10
O=C(CC1C(=O)NCCN1Cc1c(F)cccc1Cl)NCCc1ccccn1 (centres undefined),26*,-1,9,8,4,7
COc1cccc(-n2cc(CNC(=O)C3CCC(=O)N(C4CC4)C3)cn2)c1 (centres undefined),21*,4,3,7,9,-5
CCc1ccc(C(=O)N2CCN(c3ccc(NC(=O)c4ccco4)cc3)CC2)cc1,0,-1,6,-3,0,2
Cc1c(Cc2ccccc2)c(=O)oc2cc(OCC(=O)c3ccccc3)ccc12,15,3,-27,0,6,4
COCCNC(=O)c1c(N)[nH]c(C(=O)c2ccc(Br)cc2)c1-c1ccc(Br)cc1,-2,1,4,6,-4,3
CCCN(CC1CC1)C(=O)CSc1nnc(-c2ccncc2)n1-c1ccc(OC)cc1,-2,0,5,-6,0,6
COc1ccc(Cc2c(C(C)(C)C)nc3ccc(Cl)cn23)c(C)c1,-1,-2,2,-2,-4,3
CC(C)(C)c1ccc(C(=O)NC(=S)N2CCCCCC2)cc1,-2,21*,18,7,-1,7
Cc1ccc(-n2c(SCC(=O)Nc3ccc(Oc4ccccc4)cc3)nnc2-c2cccc(C)c2)cc1,1,-2,3,-7,8,-6
O=C(CSc1nc2ccccc2[nH]1)N1CCCCC1,-3,0,4,3,-1,-1
COc1ccc(Cc2c(C(C)(C)C)nc3ccc(C)cn23)c(C)c1,24*,3,3,6,9,-4
CCOc1ccccc1NC(=O)C1C2CCC3C(CCC21)C3(Cl)Cl (centres undefined),26*,4,-10,-6,8,-3
C/C(=N\Nc1ccc(C(F)(F)F)cn1)c1ccncc1,22*,5,6,0,10,-10
SMILES,UHRF1 binding,LEDGF integ inh,TDP2 inh,DDE Tn7 FP inh,MBD2 DNA inh,DDE Tn6 FP inh
CC(=O)N1CCN(c2ccc(N3CCN(Cc4ccccc4)[C@H](C)C3)c(C)c2)[C@@H](C)C1,1,2,-13,-6,1,1
CC1CCN(S(=O)(=O)c2cccc(C(=O)NNC(=O)c3ccco3)c2)CC1,30*,1,-5,2,5,4
S=c1[nH]nc(-c2cc(-c3ccccc3)n[nH]2)n1/N=C/C=C/c1ccco1,-2,3,-3,1,-4,7
Cc1onc(-c2c(F)cccc2Cl)c1-c1ncc(-c2ccc(Cl)cc2)o1,4,1,-6,1,2,1
COc1cc(NC(=O)c2ccc3c(c2)OCO3)ccc1NC(=O)C(C)C,66*,-2,1,-6,2,1
Cc1c(NC(=O)c2ccc(Cl)nc2)cccc1-c1nc2cccnc2s1,22*,3,-1,3,10,-6
COC(=O)c1ccc2nc(-c3ccc(F)cc3)c(Cc3ccccc3)n2c1,23*,7,-1,6,2,1
COc1ccccc1NS(=O)(=O)c1cccc(C(=O)N2CCCCCCC2)c1,-2,-2,-3,-5,-2,-2
COc1cc(C(=O)N2CCN(S(=O)(=O)c3cccs3)CC2)cc(OC)c1C,24*,0,4,3,7,2
NC(=O)c1cc(-c2csc(NCCc3ccccc3)n2)ccc1O,3,5,-9,0,1,-2
CCCCc1nc(Cl)c(C#N)c2c1CCCC2,38*,-3,2,1,0,2
O=C(Cc1c[nH]c2ccccc12)OCC(=O)c1ccccc1,29*,3,-10,-1,11,3
CC1CCCCC1NC(=O)/C(C#N)=C/c1ccccc1F (centres undefined),25*,-4,0,4,10,-3
Cc1cccc(NCc2cc(Cl)ccc2O)n1,-1,-2,7,0,-1,4
O=C(NC(C(=O)N1CCCC1C(=O)NC1CCCC1)c1ccccc1)c1cccs1 (centres undefined),2,1,2,2,2,3
O=C(Nc1cccnc1)NC1CCCCC1,25*,0,-13,0,3,-6
Cc1ccc(N2C(=O)CC(Cc3cc(C)cc(C)c3)C2=O)cc1 (centres undefined),24*,-5,-7,-5,11,0
COC(=O)c1cc2c(c3c4ccccc4n(S(=O)(=O)c4ccc(OC)cc4)c13)C(=O)N(Cc1ccc(C(F)(F)F)cc1)C2,1,9,-2,-1,0,4
